Bioassay records (PubChem)
PAD4 FP inh = inhibitors of human PAD4. Q9UM07. 330,000 compounds, 0.41% hits. AID 485272. inhibition, % at 6.36 µM. recombinant PAD4, RCA probe fluorescence polarization;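 active means percent inhibition above a cutoff equal to the mean of all tested compounds plus 3 SD, cut at about 15% in these data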;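 further: 0% = PAD4 with RCA probe and DMSO and 100% = probe without PAD4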
SIAE primary = human SIAE inhibition, primary screen | 370,000 compounds, 0.69% hits | SIAE FP-Rh probe binding, fluorescence polarization | AID 1053197 | inhibition, % at 9.66 µM | Q9HAT2;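 active means inhibition above a cutoff: mean of compounds within the control limits plus 3 SD of those, cut at about 17% in these data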;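 further: 0% = plate median of compound wells and 100% = probe without SIAE protein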
HTRA1 inh = blocks human HTRA1 serine peptidase; recombinant HTRA1, FP-rhodamine activity-based probe, fluorescence polarization; inhibition, % at 5.96 µM; 340,000 compounds, 0.5% hits; in the data active means inhibition above about 36%;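 further: 0% = enzyme with DMSO and 100% = wells lacking enzyme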
Target sequence (Q92743 whole entry, looked up): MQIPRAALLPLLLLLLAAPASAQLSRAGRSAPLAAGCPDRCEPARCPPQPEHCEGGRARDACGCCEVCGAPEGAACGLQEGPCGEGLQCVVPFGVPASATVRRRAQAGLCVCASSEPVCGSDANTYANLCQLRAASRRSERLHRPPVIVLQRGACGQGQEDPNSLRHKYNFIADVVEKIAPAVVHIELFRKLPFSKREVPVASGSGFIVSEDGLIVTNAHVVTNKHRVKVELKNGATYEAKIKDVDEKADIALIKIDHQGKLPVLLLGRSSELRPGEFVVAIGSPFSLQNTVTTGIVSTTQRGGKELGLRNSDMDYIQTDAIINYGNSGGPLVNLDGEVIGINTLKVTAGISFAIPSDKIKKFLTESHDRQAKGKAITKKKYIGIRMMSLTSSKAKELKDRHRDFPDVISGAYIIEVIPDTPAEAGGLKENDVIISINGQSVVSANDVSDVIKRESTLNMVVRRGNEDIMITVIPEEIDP
PRMT1 inh = PRMT1 (human) inhibition, primary screen; inhibition, % at 2.79 µM; 370,000 compounds, 1.3% hits; recombinant PRMT1, activity-based probe fluorescence polarization; AID 652257;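 active means inhibition above about 21% made by adding two undisclosed values, limit read from the data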
ABHD4 inh = inhibits mouse alpha/beta hydrolase domain 4; purified mABHD4, FP-Rh probe fluorescence polarization; inhibition, % at 8.92 µM; Q8VD66; 370,000 compounds, 0.54% hits;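 active means inhibition exceeding the mean over every tested compound plus 3 SD, cut at about 30% in these data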;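 further: 0% = plate median of compound wells and 100% = S159A mutant with DMSO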
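Test system: mABHD4 protein | Buffer or medium: HEPES pH 7.0 buffer, 150 mM NaCl, 0.01% Pluronic F-127 | Probe or stimulus: FP-Rh fluorescent activity-based probe, added after compound pre-incubation | Timing: Pre-incubation 45 min, probe exposure 60 min, at 25 °C | Technique: Fluorescence polarization, excitation 525 nm, emission 598 nm, BODIPY TMR filters | Repeats: Single well per compound (singlicate)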
TCR CD3 inh = inhibitors of human TCR-CD3 interaction. 360,000 compounds, 0.37% hits. TAMRA-labeled TCR probe fluorescence, biochemical. AID 651800. inhibition, % at 9.4 µM; in the data active means inhibition above about 19%;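 further: recombinant mutant TCR 2C K166C tagged with TAMRA read by polarization; 0% = receptor in buffer alone and 100% = receptor with positive control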
PAD4 FP conf = PAD4 (human) inhibition, confirmed | shares compounds with PAD4 FP inh | recombinant PAD4, RCA probe fluorescence polarization | inhibition, % at 6.36 µM | 1,200 compounds, 28% hits | AID 488796;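 active means mean inhibition across replicates above the hit cutoff set by the earlier primary screen, cut at about 15% in these data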;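 further: inhibitors block active-site labeling by the probe so polarization falls; 0% = PAD4 with probe and DMSO and 100% = probe without PAD4 enzyme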
* = called active by the depositor; . = no result given. Only some compounds are listed: those with a hit (about 2.9% of all), similar ones and a draw of the others.

SMILES	PAD4 FP inh	SIAE primary	HTRA1 inh	PRMT1 inh	ABHD4 inh	TCR CD3 inh	PAD4 FP conf
CCC1C(=O)N=C(SCC(=O)Nc2ccc(S(N)(=O)=O)cc2)NC1=O (stereo not given)	16*	-2	-8	13	6	10	11
CC(C)(C)c1cc(C(=O)N/N=C/c2ccc(-c3ccccc3[N+](=O)[O-])o2)n[nH]1	48*	-1	-7	5	10	11	-7
N#Cc1cc(F)cc(OC[C@@H](O)CN2CCC(C(O)(c3ccccc3)c3ccccc3)CC2)c1	.	-8	.	-2	-5	.	.
Cc1cc(C)nc(NC(=S)N2CCN(c3ncc(C(F)(F)F)cc3Cl)CC2)c1	.	-1	.	12	26	.	.
Cc1ccc(NS(=O)(=O)c2cccc(C(=O)N3CCN(c4ncccn4)CC3)c2)cc1	36*	4	1	-1	5	5	3
Cc1cccc2c1N(C(=O)CN1C(=O)c3ccccc3C1=O)C(C)(C)c1ssc(=S)c1-2	27*	5	-4	2	12	-2	40*
COc1ccc(-c2cc(=O)[nH][nH]2)cc1OC	65*	5	7	14	6	-3	-7
NC(=O)C1CCN(c2nc(-c3ccc(OCc4ccccc4)cc3)cs2)CC1	.	4	.	5	-12	.	.
C[C@@H](NC(=O)C[C@H]1CC[C@H]2[C@@H](COc3ccc(NC(=O)Nc4ccccc4)cc3C(=O)N2C)O1)c1ccccc1	.	1	.	-2	13	.	.
COc1cccc(-c2cc(=O)[nH][nH]2)c1	38*	10	2	5	3	-1	-5
O=C(Cc1c[nH]c2ccccc12)Nc1ccc(Nc2cccnc2)c(-c2cc(F)cc(F)c2)c1	.	15	.	0	8	5	.
NNC(=O)c1snnc1-c1ccccc1	40*	16	10	-1	-1	5	14
COc1ccc2c(C)cc3n[nH]c(=S)n3c2c1	22*	2	9	5	3	1	16*
Cc1cc(C(=O)CSc2nc(N)cc(N)n2)c(C)n1C1CC1	16*	13	9	11	6	11	8
Cc1ncc(N=Nc2ccc(F)cc2)c(-c2ccc(Cl)cc2)n1	18*	1	4	0	-1	3	1
CCN(CC)S(=O)(=O)c1ccc(C)c(NS(=O)(=O)c2cc(/C=C/C(=O)O)cc(OC)c2OC)c1	53*	3	3	-2	13	1	-10
Cc1cccc(NC(=O)C(CC(C)C)NC(=O)C2CCC(C)CC2)n1 (stereo not given)	20*	-9	-2	4	-5	-4	2
CN1CCc2cc3c(c4c2[C@H]1[C@H](O)c1ccccc1-4)OCO3	37*	12	17	49*	46*	15	34*
C=CCN1C(=O)c2cccc3c(N4CCCCC4)ccc(c23)C1=O	0	-2	14	17	1	-3	.
CCC(=O)Nc1cccc(C2=NOC3(C2)C[C@@H](C(N)=O)N(C(=O)COc2ccc(Cl)cc2)C3)c1 (stereo not given in full)	-1	-6	-12	-2	-4	1	.
O=C(O)c1[nH]c2ccccc2c1-c1ccccc1	104*	1	7	0	6	2	4
O=c1oc2ccccc2n1CSC1=NCCS1	17*	8	1	5	-1	2	10
COc1ccc(OC)c(S(=O)(=O)N(C(C)=O)c2ccc3oc(=O)sc3c2)c1	25*	-5	12	53*	10	7	15*
O=C1C(Br)=Cc2cccc3cccc1c23	91*	-3	15	13	15	5	62*
Clc1ccc(-c2ccc(C=Nc3ccc(N4CCOCC4)cc3)o2)cc1	31*	4	-1	4	16	-2	6
SMILES	PAD4 FP inh	SIAE primary	HTRA1 inh	PRMT1 inh	ABHD4 inh	TCR CD3 inh	PAD4 FP conf
O=C(N[C@H]1C[C@@H]2O[C@H](CO)CC[C@@H]2O[C@@H]1CCc1ccc(-c2cccnc2)cc1)c1cccc(F)c1	.	-4	.	1	2	.	.
CC(=C/c1ccco1)/C=N/N1CCN(c2ccccc2)CC1	20*	-3	6	8	2	-3	-7
CN(Cc1ccccc1)C(=O)OCc1cn(Cc2ccccc2)nn1	.	0	.	-2	0	.	.
O=C(Nc1cccc(S(=O)(=O)NC2=NCCCCC2)c1)c1cc(-c2ccc(Cl)cc2)nc2ccccc12	-2	-76	-82	4	-13	5	.
CCOc1ccc(NC2=CC(=O)CCC2)cc1	-2	-1	7	0	27	1	.
C[C@@H]1ON(C)[C@H]2C[C@H]3c4cc(N5CCN(C)CC5)ccc4CCN3C[C@@H]12	.	-5	.	-5	-2	1	.
CC(=O)N1CC[n+]2c(-c3ccc(Cl)cc3Cl)csc21	16*	2	3	57*	7	12	5
CC1=NN(c2ccc(Cl)cc2)C(=O)C1	31*	5	1	8	2	5	3
c1ccc2oc(C3=NNC(=NC4CC4)SC3)cc2c1	21*	9	-10	36*	-2	2	8
CC(=O)SCC(=O)N=c1sc2cc(F)ccc2n1C	20*	-6	-4	0	1	3	19*
C/C(=N\O)c1ccc(Cl)cc1Cl	-3	2	-3	0	2	-1	.
CCOc1nc(Nc2ccc(OC)cc2OC)nc(OCC)n1	190*	3	1	3	2	9	10
O=C(N/N=C/C=C\c1ccccc1[N+](=O)[O-])c1ccncc1	-5	-7	2	1	5	-4	.
N#CC1=C(N)Oc2n[nH]c(-c3cccs3)c2C1c1ccsc1 (stereo not given)	17*	3	-2	4	6	-3	-10
CCC1Cc2c(nc(N)c3c(N)nc(N4CCOCC4)c(C#N)c23)O1 (stereo not given)	-5	10	3	1	0	-2	.
C=CCn1c(COc2ccc(C)cc2)nnc1SCc1ccc([N+](=O)[O-])cc1	.	4	.	-6	3	.	.
O=c1[nH]c(N2CCOCC2)cc2ccccc12	20*	-2	7	1	-1	-1	-7
COc1ccc(C(=O)Nc2nc3ccccc3s2)c(OC)c1	22*	-22	-50	6	-24	-4	55*
COc1ccccc1/C=N/NC(=O)c1ccc(-c2ccccc2)cc1	-2	-5	-18	0	-15	0	.
O=[N+]([O-])c1cc(Cc2ccccc2)cc(C=Nc2ccc(N3CCOCC3)cc2)c1O	24*	.	29	.	.	.	-5
CC(=O)c1cccc(-n2c(CCC(=O)O)ccc2-c2ccccc2)c1	-13	4	-2	16	0	-3	.
